Experimental data published in publication PMC3304100 (Molecular Pharmaceutics, 2011).

Assays:
rat gut wall = experiment: In situ single-pass intestinal perfusion in rats; type: in vivo; settings: pH 5.5, n=4, metoprolol co-perfused as reference
Summary of the method: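 Fasted (12–18 h) male Wistar rats (250–280 g), ketamine-xylazine im. ~10 cm jejunal, mid-intestinal or ileal segment cannulated and perfused at 0.18 ml/min with pH 5.5 MES buffer, 290 mosm/l, containing phenol red and metoprolol. Drug concentration = highest oral dose/250 ml. After 1 h to steady state, outlet sampled every 10 min for 1 h; HPLC. Peff by plug-flow model, water-flux corrected, R 0.2 cm.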

[1] = cited from earlier work
hPepT1 = target: T1, hPepT1 (Homo sapiens, UniProt P46059); experiment: Uptake in hPepT1 transfected vs non-transfected HeLa cells; type: cell-based; settings: 1mM, pH 6.0, 45 min, 37°C, n=3
T1 sequence (P46059 1-708): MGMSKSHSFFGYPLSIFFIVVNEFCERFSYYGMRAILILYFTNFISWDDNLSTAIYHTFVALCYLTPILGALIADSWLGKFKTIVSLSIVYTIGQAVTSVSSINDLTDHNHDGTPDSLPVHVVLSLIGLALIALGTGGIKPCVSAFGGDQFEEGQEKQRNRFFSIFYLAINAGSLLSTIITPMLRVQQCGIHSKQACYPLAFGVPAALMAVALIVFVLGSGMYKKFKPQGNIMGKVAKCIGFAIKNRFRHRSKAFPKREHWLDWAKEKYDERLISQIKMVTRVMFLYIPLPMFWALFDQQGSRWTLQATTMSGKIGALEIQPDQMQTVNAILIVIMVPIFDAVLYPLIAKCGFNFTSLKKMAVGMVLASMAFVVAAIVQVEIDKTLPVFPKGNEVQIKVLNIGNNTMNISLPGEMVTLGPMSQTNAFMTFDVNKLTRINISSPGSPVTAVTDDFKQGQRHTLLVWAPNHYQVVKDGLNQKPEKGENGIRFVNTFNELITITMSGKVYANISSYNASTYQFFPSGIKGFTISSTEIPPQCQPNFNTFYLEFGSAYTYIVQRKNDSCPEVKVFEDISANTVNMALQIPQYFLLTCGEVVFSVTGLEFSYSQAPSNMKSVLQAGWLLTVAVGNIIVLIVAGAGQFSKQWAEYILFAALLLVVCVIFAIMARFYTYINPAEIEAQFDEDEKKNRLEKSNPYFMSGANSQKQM
Summary of the method: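 HeLa cells transduced with hPepT1-carrying adenovirus and used two days post-infection; non-transfected HeLa cells served as control. Cells were washed with pH 6.0 uptake buffer, then exposed to test compound (1mM) in uptake buffer at 37°C for 45 min and washed ice-cold. They were extracted in methanol:water (50:50) for 1 h at room temperature, and the supernatant was filtered and quantified by LC-MS. Sample protein was measured by DC assay against a BSA standard.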

Row | SMILES | Effective permeability (Peff), in words (rat gut wall) | Absolute oral availability [1] | Uptake in HeLa/hPepT1 cells compared to non-transfected HeLa cells (hPepT1)
1 | CC(=O)N[C@H]1[C@H]([C@H](O)[C@H](O)CO)OC(C(=O)O)=C[C@@H]1N=C(N)N [Zanamivir] | absolutely no permeability | approximately 2% | 
2 | CC(C)[C@H](N)C(=O)OCCOCn1cnc2c(=O)[nH]c(N)nc21 [Valacyclovir] |  |  | ~ 5 fold
